Data set [1] concerns MDA-MB-468 human breast cancer cell line. Particulars: read-out: IC50, MDA-MB-468; ref Bender and Atalay, 2018; cited from earlier work.
For data set [2], the system named is breast cancer cell lines (MCF-7 and MDA-MB-231). The experiment in a line: MTT cytotoxicity on the breast cancer cell lines. The format is cell-based. Particulars: MCF-7 and MDA-MB-231, MTT.
In data set [3] the test system is PLC/PRF/5 hepatocellular carcinoma cell line. Particulars: 100 µM; ref Refolo et al., 2018; cited from earlier work.
The test system of data set [4] is BT-20 human breast cancer cell line. Particulars: read-out: IC50, BT-20; ref Bender and Atalay, 2018; cited from earlier work.
Data set [5] relates to MCF-10A non-tumorigenic breast epithelial cell line. The experiment in a line: MTT cytotoxicity assay, MCF-10A. Particulars: 24 h; for IC50: Homo sapiens, MCF-10A, read-out: IC50, MCF-10A. The format is cell-based. The gist of the method: (§1)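 Human lines were obtained from ATCC. MCF-7 and MDA-MB-231 were grown in DMEM with 10% FBS, and MCF-10A in DMEM-F12 with 10% FBS, all at 37 °C, 5% CO2. Cells were seeded at 1×10^4 per well, given varying concentrations of extract or test compound, and PBS-washed after 24 h. MTT was applied for 4 h at 37 °C and formazan dissolved in DMSO, with absorbance read at 570 nm. Hydrogen peroxide was the positive control. Runs were done in triplicate, with % viability and IC50 calculated.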
(Formazan colour is commonly taken as a measure of viable cells.)

In data set [6] the test system is HepG2 hepatocellular carcinoma cell line. Particulars: 100 µM; ref Refolo et al., 2018; cited from earlier work.
In data set [7] the test system is MCF-7 cell line. The experiment in a line: MTT cytotoxicity assay, MCF-7. The format is cell-based. Particulars: for IC50: Homo sapiens, MCF7, 24 h, read-out: IC50, MCF-7. In short, it runs like this:
as §1

Data set [8] concerns MDA-MB-231 cell line. The experiment in a line: Annexin V-FITC/PI flow cytometry, MDA-MB-231. Particulars: 48 h; for viable cells, MDA-MB-231: quadrant LL, highest doses of compounds; for early apoptotic cells, MDA-MB-231: quadrant LR; for necrotic cells, MDA-MB-231: quadrant UL; for late apoptotic cells, MDA-MB-231: quadrant UR. The format is cell-based. On the technique in general: In flow cytometry, cells or beads pass a laser one at a time.

The test system of data set [9] is SK-BR-3 human breast cancer cell line. Particulars: read-out: IC50, SK-BR-3; ref Bender and Atalay, 2018; cited from earlier work.
Data set [10] has as its system MDA-MB-231 cell line. The experiment in a line: MTT cytotoxicity assay, MDA-MB-231. Particulars: for IC50: Homo sapiens, MDA-MB-231, 24 h, read-out: IC50, MDA-MB-231. In kind it is cell-based. In short, it runs like this: as §1
Data set [11] relates to MCF-7 cell line. The experiment in a line: Annexin V-FITC/PI flow cytometry, MCF-7. The format is cell-based. Particulars: 48 h.
For data set [12], the system named is SK-MEL5 melanoma cancer cell line. Particulars: ref Manthey and Guthrie, 2002; cited from earlier work.
Data set [13] has as its system cells. The experiment in a line: Cell death type. The format is cell-based. In short, it runs like this: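 MCF-7, MDA-MB-231 and MCF-10A cells were seeded at 3×10^5 cells per well in six-well plates and held 24 h at 37 °C, 5% CO2. They were exposed 48 h to the highest test-compound doses, trypsinised, PBS-washed and pelleted at 1500 rpm for 5 min. Cells were stained with Annexin V-FITC/PI in 1X binding buffer for 15 min at 37 °C in the dark, then run by flow cytometry. Viable, early/late apoptotic and necrotic cells are given as % of total, in triplicate.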

Data set [14] relates to DU-145 prostate cancer cell line. Particulars: ref Manthey and Guthrie, 2002; cited from earlier work.
The subject of data set [15] is DMS-114 human lung cancer cell line. Particulars: ref Manthey and Guthrie, 2002; cited from earlier work.
Data set [16] has as its system DU145 prostate cancer cell. Particulars: ref Lewinska et al., 2015, cited from earlier work.
The subject of data set [17] is A431 cells. Particulars: MTT assay; ref Buddhan and Manoharan, 2017; cited from earlier work.
The test system of data set [18] is HT-29 colon cancer cell line. Particulars: ref Manthey and Guthrie, 2002; cited from earlier work.
The test system of data set [19] is INS-1 pancreatic cancer cell line. Particulars: read-out: IC50, INS-1; ref Boukes and Venter, 2016; cited from earlier work.
The subject of data set [20] is MIA PaCa-2 pancreatic cancer cell line. Particulars: read-out: IC50, MIA PaCa-2; ref Boukes and Venter, 2016; cited from earlier work.
Data set [21] has as its system A549 human non-small cell lung cancer cell line. Particulars: ref Yang et al., 2017, cited from earlier work.
For data set [22], the system named is Bel-7402 human hepatocellular carcinoma. Particulars: ref Sun et al. 2006; cited from earlier work.
In data set [23] the test system is A375-S2 human malignant melanoma. Particulars: ref Sun et al. 2006; cited from earlier work.
Data set [24] concerns HeLa human uterine carcinoma. Particulars: ref Sun et al. 2006; cited from earlier work.
The subject of data set [25] is SGC-7901 human gastric cancer cell line. Particulars: ref Sun et al. 2006; cited from earlier work.
The test system of data set [26] is HT-1080 fibrosarcoma cell line. Particulars: ref Rajendra et al., 2011, cited from earlier work.
Data set [27] has as its system HCT-116 human colon cancer cell line. Particulars: ref Znati et al., 2014; cited from earlier work.
Data set [28] has as its system OVCAR-3 human ovary cell line. Particulars: ref Znati et al., 2014; cited from earlier work.
The test system of data set [29] is HEP-G2 hepatocellular carcinoma cells. Particulars: 25–400 μg/mL, 72 h, MTT assay; ref Gevrenova et al., 2016; cited from earlier work.
In data set [30] the test system is IGROV-1 human ovary cell line. Particulars: ref Znati et al., 2014; cited from earlier work.
[31] abbreviates: MTT assay, 24 h, ± standard deviation.

In brackets after ≈: the same amount, converted by molar mass. Several values for one entry are separate records, joined by “and”; a condition that tells them apart may be missing. Identical values can stand only once. Like-named read-outs stand apart in the source and are kept apart here. A value given as a limit tells only on which side of the number the result lay.

As usually defined, the IC50 is the point on the concentration scale where inhibition reaches its midpoint.

As to `O=C(/C=C/c1ccc(O)c(O)c1)O[C@@H]1C[C@](O)(C(=O)O)C[C@@H](O)[C@H]1O` [Compound 5, Chlorogenic acid], the IC50 in data set [1] is 940 µM; in data set [4] it was 1100 µM; in data set [5], 356 ± 19.1 µg/mL (≈ 1010 µM); in data set [7], 371 ± 9.49 µg/mL (≈ 1050 µM); in data set [9], 882 µM; in [10], 361 ± 4.83 µg/mL (≈ 1020 µM). For the same compound, in [2], the “concentration up to which no cytotoxic activity was shown” value is reported as > 360 µg/mL. Moreover, in data set [3], the “effect on Regorafenib-mediated cell growth inhibition, PLC/PRF/5” value was “enhanced”. The “effect on Regorafenib-mediated cell growth inhibition, HepG2” value in [6] is given as “enhanced”. Besides, the “viable cells, MDA-MB-231” value in data set [8] is 51%.

For the compound `OO` [Compound H2O2, hydrogen peroxide, reference compound], the “IC50, MCF-10A” value in [5] (MTT assay, ± standard deviation) was 10.32 ± 3.60 µg/mL and 11.40 ± 3.60 µg/mL and 9.77 ± 8.56 µg/mL and 12.58 ± 9.77 µg/mL. Further, in data set [11] (doses as b44), the “percentage of cell death, MCF-7” value was determined as 70%. In data set [11] (quadrant LL, H2O2 17, Compound 1 24, 2 156, 3 372, 4 30, 5 710, 6 60 µg/mL), the “viable cells, MCF-7” value was found to be 30%. Besides, the “IC50, MCF-7” value in data set [7] (setting [31]) is 7.45 ± 12.77 µg/mL and 10.11 ± 0.90 µg/mL and 11.97 ± 6.72 µg/mL and 9.91 ± 0.31 µg/mL. Also, in data set [8], the “percentage of cell death, MDA-MB-231” value is 79% and the “viable cells, MDA-MB-231” value worked out at 21%. Moreover, the “IC50, MDA-MB-231” value in data set [10] (setting [31]) is 8.48 ± 3.53 µg/mL and 11.86 ± 2.43 µg/mL and 11.45 ± 1.52 µg/mL.

With `COc1ccc(-c2cc(=O)c3c(O)cc(O[C@@H]4O[C@H](CO[C@@H]5O[C@@H](C)[C@H](O)[C@@H](O)[C@H]5O)[C@@H](O)[C@H](O)[C@H]4O)cc3o2)cc1O` [Compound 1, Diosmetin-7-O-rutinoside], in [12], the “concentration up to which no cytotoxic activity was shown, SK-MEL5” value is > 200 µM. Besides, the “type of cell death causing the cytotoxic effect” value in data set [13] is reported as “necrosis”. The “concentration up to which no cytotoxic activity was shown, DU-145” value in [14] is given as > 200 µM. Besides, the figures for the IC50 in data set [5], in data set [7] and in data set [10] were 8.66 ± 20.5 µg/mL (≈ 14.2 µM), 13.7 ± 11 µg/mL (≈ 22.4 µM) and 12.9 ± 12.2 µg/mL (≈ 21.2 µM), respectively. Further, the “concentration up to which no cytotoxic activity was shown, DMS-114” value in data set [15] is recorded as > 200 µM. Moreover, the DU145 cell viability is recorded as 70% in data set [16] (50 µM) and 40% in data set [16] (250 µM). In addition, the “IC50, A431” value in data set [17] was 45 µg/mL (≈ 73.9 µM). Further, in [8], the “viable cells, MDA-MB-231” value is given as 56%. Also, the “concentration up to which no cytotoxic activity was shown, HT-29” value in data set [18] is given as > 200 µM.

For `O=c1c(O[C@@H]2O[C@H](CO)[C@H](O)[C@H](O)[C@H]2O)c(-c2ccc(O)c(O)c2)oc2cc(O)cc(O)c12` [Compound 3, Quercetin-3-O-galactoside], the IC50 was 50 µM in [19]; 127 ± 12.5 µg/mL (≈ 273 µM) in [5]; 50 µM in [20]; 147 ± 7.32 µg/mL (≈ 317 µM) in data set [7]; 141 ± 14 µg/mL (≈ 304 µM) in data set [10]. The “concentration up to which no cytotoxic activity was shown” value in data set [2] is > 100 µg/mL. For the same compound, in [21] (10–100 µM, time- and dose-dependent), the “cell viability of A549” value is on record as “inhibited cell viability”. Further, in [21] (24 h, dose-dependent), the “percentage of apoptotic cells, A549” value is on record as “significant increase”. The “viable cells, MDA-MB-231” value in data set [8] amounted to 46%. For the same compound, the “early apoptotic cells, MDA-MB-231” value in data set [8] was 22%. For the same compound, the “necrotic cells, MDA-MB-231” value in [8] came out at 6%. For the same compound, in [8], the “late apoptotic cells, MDA-MB-231” value turned out to be 26%.

For `O=C(O)/C=C/c1ccc(O)c(O)c1` [Compound 4, Caffeic acid], the “concentration up to which no cytotoxic activity was shown, Bel-7402” value in data set [22] is reported as > 100 µg/mL. Moreover, the “concentration up to which no cytotoxic activity was shown, A375-S2” value in data set [23] is > 100 µg/mL. In addition, the “concentration up to which no cytotoxic activity was shown, HeLa” value in [24] is > 100 µg/mL. Moreover, the half-inhibitory concentration (IC50) in data set [5] turned out to be 149 ± 14.1 µg/mL (≈ 825 µM). Further, the “concentration up to which no cytotoxic activity was shown, SGC-7901” value in data set [25] is listed as > 100 µg/mL. The “cell viability, HT-1080” value in [26] (50 µg/mL) was 15%. In addition, the “inhibition of HT-1080 cell line” value in data set [26] (30, 40, and 50 μg/mL) is “notably inhibited”. For the same compound, the “early apoptotic cells, MCF-7” value in [11] (quadrant LR, doses as b44) came out at 52%. Also, the “necrotic cells, MCF-7” value in [11] (quadrant UL, doses as b44) stood at 3%. Also, in [11] (quadrant UR, doses as b44), the “late apoptotic cells, MCF-7” value turned out to be 13%. The IC50 in [7] was determined as 40.3 ± 2.84 µg/mL (≈ 224 µM). Also, in data set [8], the “viable cells, MDA-MB-231” value is given as 30%; the “early apoptotic cells, MDA-MB-231” value is given as 52%; the “necrotic cells, MDA-MB-231” value came to 3%; the “late apoptotic cells, MDA-MB-231” value was found to be 13%. Moreover, the half-inhibitory concentration (IC50) in [10] worked out at 64 ± 4.11 µg/mL (≈ 355 µM).

For the compound `COc1cc(-c2oc3cc(O)cc(O)c3c(=O)c2O[C@@H]2O[C@H](CO[C@@H]3O[C@@H](C)[C@H](O)[C@@H](O)[C@H]3O)[C@@H](O)[C@H](O)[C@H]2O)ccc1O` [Compound 2, Isorhamnetin-3-O-rutinoside], the “concentration up to which no cytotoxic activity was shown, HCT-116” value in data set [27] was > 100 µM. Besides, in data set [28], the “concentration up to which no cytotoxic activity was shown, OVCAR-3” value was > 100 µM. Moreover, the results for the concentration for half-maximal inhibition (IC50) in [5], in data set [7] and in data set [10] were 133 ± 23.5 µg/mL (≈ 214 µM), 137 ± 8.62 µg/mL (≈ 220 µM) and 77.8 ± 39.9 µg/mL (≈ 125 µM), respectively. Moreover, the “hepatoprotective activity, HEP-G2” value in [29] is recorded as “no significant hepatoprotective activity”. Further, the “viable cells, MDA-MB-231” value in data set [8] came out at 63%. Further, the “concentration up to which no cytotoxic activity was shown, IGROV-1” value in data set [30] is > 100 µM.

The record behind these values is PMC10336577 (Saudi Pharmaceutical Journal : SPJ, 2023).
